Data taken from ChEMBL document CHEMBL4376840, “Application of Fluorine- and Nitrogen-Walk Approaches: Defining the Structural and Functional Diversity of 2-Phenylindole Class of Cannabinoid 1 Receptor Positive Allosteric Modulators” (J Med Chem, 2020).
Calls of active or inactive are those of the source.

Columns and labels:
[1] = target: Cannabinoid receptor 1 (Rattus norvegicus) (UniProt P20272); experiment: (§1) Positive allosteric modulatory activity at N-terminal GFP-tagged rat CB1R receptor expressed in HEK293 cells assessed as increase in CP55940-induced inhibition of forskolin-induced cAMP accumulation by measuring Emax for cAMP accumulation at low concentration of CP55940 at 0.1 microM after 30 mins by TR-FRET assay relative to forskolin; type: functional, cell-based
Chain of Cannabinoid receptor 1 (Rattus norvegicus) (P20272 whole entry): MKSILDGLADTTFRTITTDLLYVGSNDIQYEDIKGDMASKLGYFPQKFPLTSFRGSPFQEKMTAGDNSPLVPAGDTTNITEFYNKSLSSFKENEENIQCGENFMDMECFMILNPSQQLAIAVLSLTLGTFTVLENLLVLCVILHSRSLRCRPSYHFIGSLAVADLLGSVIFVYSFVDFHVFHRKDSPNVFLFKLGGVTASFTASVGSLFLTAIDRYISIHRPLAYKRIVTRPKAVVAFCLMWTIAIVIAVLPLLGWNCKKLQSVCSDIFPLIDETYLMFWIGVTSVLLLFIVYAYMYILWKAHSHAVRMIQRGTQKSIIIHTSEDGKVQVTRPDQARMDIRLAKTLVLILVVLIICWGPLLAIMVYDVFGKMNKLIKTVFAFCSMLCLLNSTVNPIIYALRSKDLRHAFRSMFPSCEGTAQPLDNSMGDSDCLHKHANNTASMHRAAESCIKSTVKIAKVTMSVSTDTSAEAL

[2] = target: Cannabinoid receptor 1 (Rattus norvegicus) (UniProt P20272); experiment: as §1, with “0.3” for “0.1”; type: functional, cell-based
Mus musculus [3] = experiment: Antiallodynic activity against CFA-induced mechanical allodynia CD1 mouse model assessed as increase in ipsilateral paw withdrawal threshold at 30 mg/kg, ip after […] post treatment by Von Frey test; type: functional, organism-based
[4] = buffer, pH 7.4, 2 h
Cannabinoid receptor 1 [5] = target: T1, Cannabinoid receptor 1 (Homo sapiens, UniProt P21554); experiment: Allosteric agonist activity at human CB1R expressed in CHO-K1 cells assessed as inhibition of forskolin-induced cAMP accumulation after 90 mins by hit-hunter cAMP assay; type: functional, cell-based
T1 sequence (P21554 whole entry): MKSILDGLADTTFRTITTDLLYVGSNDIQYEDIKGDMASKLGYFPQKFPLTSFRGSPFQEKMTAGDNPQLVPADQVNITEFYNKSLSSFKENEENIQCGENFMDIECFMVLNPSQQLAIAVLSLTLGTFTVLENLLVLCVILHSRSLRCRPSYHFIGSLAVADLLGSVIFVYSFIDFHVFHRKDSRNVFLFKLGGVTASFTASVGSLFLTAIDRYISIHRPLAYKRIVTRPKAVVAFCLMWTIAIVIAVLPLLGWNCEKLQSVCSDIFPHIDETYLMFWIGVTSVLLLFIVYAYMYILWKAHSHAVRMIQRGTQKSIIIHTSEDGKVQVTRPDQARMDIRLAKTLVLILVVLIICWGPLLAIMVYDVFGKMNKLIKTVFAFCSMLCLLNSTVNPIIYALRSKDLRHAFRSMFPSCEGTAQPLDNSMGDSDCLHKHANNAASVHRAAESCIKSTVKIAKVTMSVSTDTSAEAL
Procedure, shortened: (§2)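 HitHunter CHO-K1 hCB1R cells (20,000/well) were held overnight in Opti-MEM with 1% FBS. They were then co-treated at 37°C with 10 μM forskolin plus compound alone (0.10 nM – 10 μM) for 90 min. Chemiluminescent cAMP detection followed (two 60-min room-temperature steps). Data as % forskolin, variable-slope 4-parameter fit; Emin is the lower plateau. n ≥ 6, triplicate.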

[6] = target: Cannabinoid receptor 1 (Rattus norvegicus) (UniProt P20272); experiment: Positive allosteric modulatory activity at N-terminal GFP-tagged rat CB1R receptor expressed in HEK293 cells assessed as leftward shift in CP55940 dependent concentration response curve for inhibition of forskolin-induced cAMP accumulation after 30 mins by TR-FRET assay; type: functional, cell-based
Mus musculus [7] = experiment: Antinociceptive activity in C57BL/6 mouse at 3 to 10 mg/kg, ip after 20 mins post treatment by warm water tail-flick assay; type: functional, organism-based
Mus musculus [8] = experiment: Antiallodynic activity against CFA-induced mechanical allodynia CD1 mouse model assessed as effect on ipsilateral paw withdrawal threshold at 0.3 mg/kg, ip measured every 3 hrs for 2 days post treatment by Von Frey test; type: functional, organism-based
Procedure, shortened: (§3)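 Mice received CFA injection into one paw. Mechanical paw withdrawal thresholds were measured in the injected (ipsilateral) and contralateral paws after i.p. compound at 0.1, 0.3, 1, 3, 10 or 30 mg/kg, compared with vehicle-treated groups at the same times.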

Cannabinoid receptor 1 [9] = target: T1, Cannabinoid receptor 1; experiment: Positive allosteric modulatory activity at human CB1R expressed in CHO-K1 cells assessed as increase in CP55940-induced inhibition of forskolin-stimulated cAMP production after 30 mins in presence of CP55940 at EC20 concentration by hit-hunter cAMP assay; type: functional, cell-based
Procedure, shortened: (§4)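 Read-out was chemiluminescent cAMP detection, fit with a variable-slope 4-parameter regression. n = 1–3 independent experiments in duplicate.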

[10] = target: Cannabinoid receptor 1 (Rattus norvegicus) (UniProt P20272); experiment: Allosteric agonist activity at N-terminal GFP-tagged rat CB1R expressed in HEK293 cells assessed as inhibition of forskolin-induced cAMP production by measuring cAMP accumulation at minimal level at higher concentrations after 30 min by TR-FRET assay relative to forskolin; type: functional, cell-based
Procedure, shortened: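 HEK293 cells stably expressing N-terminal GFP-tagged rat CB1R were trypsin-EDTA dissociated and resuspended in HBSS with 0.1% BSA and 0.5mM IBMX at 500 cells/well. Cells got 5μM forskolin plus compound (1 pM – 10 μM) alone for 30 min. 4-parameter fit; Emin is the lower plateau. n ≥ 3, triplicate.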

Cannabinoid receptor 1 [11] = target: T1, Cannabinoid receptor 1; experiment: Positive allosteric modulatory activity at human CB1R expressed in CHO-K1 cells assessed as increase in CP55940-induced inhibition of forskolin-stimulated cAMP production after 30 mins in presence of CP55940 at EC20 concentration by hit-hunter cAMP assay relative to control; type: functional, cell-based; procedure, shortened: as §4
Cannabinoid receptor 1 [12] = target: T1, Cannabinoid receptor 1; experiment: Positive allosteric modulatory activity at human CB1R expressed in CHO-K1 cells assessed as increase in CP55940-induced beta arrestin2 recruitment after 90 mins in presence of 100 nM CP55940 by pathhunter beta-arrestin assay; type: cell-based
[13] = Toxicity in C57BL/6 mouse assessed as effect on hypothermia at 0.1 to 10 mg/kg, ip after 15 mins by thermometric method; type: organism-based; conditions: in vivo
Procedure, shortened: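 Male C57BL/6 mice were given 0.1 – 10 mg/kg compound or vehicle (1:1:18 ethanol:cremaphor:saline). Body temperature was measured at 15 min and expressed relative to vehicle (100%). n = 5–6.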

Mus musculus [14] = experiment: Antiallodynic activity against CFA-induced mechanical allodynia CD1 mouse model assessed as increase in ipsilateral paw withdrawal threshold at 30 mg/kg, ip by Von Frey test; type: functional, organism-based; conditions: TDE = time-dependent effect
Procedure, shortened: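 Time course in the CFA model at 30 mg/kg i.p. Ipsilateral and contralateral mechanical paw withdrawal thresholds were followed from 30 min to 4 h post-injection in wild-type and CB1 knockout mice. Compared with vehicle by ANOVA and Bonferroni post hoc tests.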

Mus musculus [15] = experiment: Effect on contralateral paw withdrawl threshold in CFA-induced mechanical allodynia CD1 mouse model at 0.1 to 30 mg/kg, ip measured every 3 hrs for 2 days post treatment by Von Frey test; type: ADME, organism-based; conditions: in vivo, 48 h; procedure, shortened: as §3
Cannabinoid receptor 1 [16] = target: T1, Cannabinoid receptor 1; experiment: Positive allosteric modulatory activity at human CB1R expressed in CHO-K1 cells assessed as increase in CP55940-induced beta-arrestin2 recruitment after 90 mins in presence of CP55940 at EC20 concentration by pathhunter beta-arrestin assay relative to control; type: cell-based
Procedure, shortened: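 Read-out was chemiluminescent β-arrestin2 recruitment, fit with a 4-parameter regression. n = 1–3 independent experiments in duplicate.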

Cannabinoid receptor 1 [17] = target: T1, Cannabinoid receptor 1; experiment: Allosteric agonist activity at human CB1R expressed in CHO-K1 cells assessed as inhibition of forskolin-induced cAMP accumulation by measuring cAMP accumulation at minimal level at higher concentrations after 90 mins by hit-hunter cAMP assay relative to forskolin; type: functional, cell-based; procedure, shortened: as §2
Cannabinoid receptor 1 [18] = target: T1, Cannabinoid receptor 1; experiment: Displacement of [3H]CP55940 from human CB1R receptor expressed in CHO cell membranes after 60 mins by liquid scintillation spectrometry analysis
Cannabinoid receptor 1 [19] = target: T1, Cannabinoid receptor 1; experiment: Positive allosteric modulatory activity at human CB1R expressed in CHO-K1 cells assessed as increase in CP55940-induced inhibition of forskolin-induced cAMP accumulation after 90 mins in presence of 100 nM CP55940 by hit-hunter cAMP assay; type: functional, cell-based
Procedure, shortened: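 Uses the HitHunter CHO-K1 hCB1R cAMP set-up above. Data normalized to % forskolin, 4-parameter fit. n ≥ 6, triplicate.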

Cannabinoid receptor 1 [20] = target: T1, Cannabinoid receptor 1; experiment: Agonist activity at human CB1 receptor expressed in CHO cell membranes assessed as increase in G-protein coupling by measuring [35S]GTPgammaS binding after 90 mins in presence of [35S]GTPgammaS by liquid scintillation analysis relative to control; type: functional
Procedure, shortened: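 [35S]GTPγS binding to G protein in membranes from CHO cells stably expressing human CB1R, with test compound given alone. Data fit to a variable-slope 4-parameter nonlinear regression. n = 4–6 independent experiments in duplicate.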

Cannabinoid receptor 1 [21] = target: T1, Cannabinoid receptor 1; experiment: Allosteric agonist activity at human CB1R expressed in CHO-K1 cells assessed as increase in beta arrestin2 recruitment after 90 mins by pathhunter beta-arrestin assay; type: cell-based
Procedure, shortened: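 PathHunter CHO-K1 hCB1R cells (20,000/well) were held overnight in Opti-MEM with 1% FBS. Compound alone (0.10 nM – 10 μM) was given at 37°C for 90 min, then detection solution for 60 min at room temperature and chemiluminescence was read.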

Structure (SMILES) | Emax [1] | Emax [2] | Activity (Mus musculus [3]) | Kinetic_solubility [4] | EC50 (Cannabinoid receptor 1 [5]) | Activity [6] | Activity (Mus musculus [7]) | Activity (Mus musculus [8]) | EC50 (Cannabinoid receptor 1 [9]) | Emin [10] | Emax (Cannabinoid receptor 1 [11]) | EC50 (Cannabinoid receptor 1 [12]) | Activity [13] | Activity (Mus musculus [14]) | Activity (Mus musculus [15]) | Emax (Cannabinoid receptor 1 [16]) | Emin (Cannabinoid receptor 1 [17]) | Ki (Cannabinoid receptor 1 [18]) | EC50 (Cannabinoid receptor 1 [19]) | Emax (Cannabinoid receptor 1 [20]) | other results
O=[N+]([O-])CC(c1ccccc1F)c1c(-c2cccc(F)c2)[nH]c2c(F)cccc12 (configuration not stated) | 52% | 33% | Active | 1.56 µM | 0.0039 µM | Dose-dependent effect | Active | inactive | 0.0091 µM | 30% | 93% | 3.5 µM | Non-Toxic | Tde | Non-Toxic | 82% | 18% | 0.094 µM | 0.0017 µM | 84% | EC50 (Cannabinoid receptor 1 [21]): > 10 µM
O=[N+]([O-])CC(c1ccccc1F)c1c(-c2cccc(F)c2)[nH]c2cc(F)ccc12 (configuration not stated) | 46% | 32% | Active | 1.56 µM | 0.0043 µM | Dose-dependent effect | Active | inactive | 0.028 µM | 32% | 93% | 0.19 µM | Non-Toxic | Tde | Non-Toxic | 71% | 4.2% | 0.088 µM | 0.0022 µM | 81% | EC50 (Cannabinoid receptor 1 [21]): 1.6 µM
